Data as given in ChEMBL document CHEMBL1134636, “Structure-activity studies on nociceptin analogues: ORL1 receptor binding and biological activity of cyclic disulfide-containing analogues of nociceptin peptides” (J Med Chem, 2001).
Peptide text beside a SMILES is read from it.

Legend:
Nociceptin receptor [1] = target: T1, Nociceptin receptor (Homo sapiens, UniProt P41146); experiment: Displacement of [3H]NC from human ORL1 receptor expressing HEK293 cell membrane; assay type: cell membranes
Nociceptin receptor [2] = target: T1, Nociceptin receptor; experiment: Efficacy for human ORL1 receptor expressing HEK293 cells; assay type: functional, cell-based
Method in brief: (§1)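 Membranes from HEK-293 cells expressing human ORL1 (10 μg) were incubated for 30 min at 24 °C with peptides (0.01 nM to 10 μM) in 20 mM HEPES pH 7.4 with 100 mM NaCl, 10 mM MgCl₂, 1 mM EDTA, 5 μM GDP and 400 pM [³⁵S]GTPγS. Binding was read with WGA-coated SPA beads.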

Nociceptin receptor [3] = target: T1, Nociceptin receptor; experiment: Efficacy for human ORL1 receptor expressing HEK293 cell membrane; assay type: functional, cell-based; method in brief: as §1

T1 sequence (P41146 whole entry): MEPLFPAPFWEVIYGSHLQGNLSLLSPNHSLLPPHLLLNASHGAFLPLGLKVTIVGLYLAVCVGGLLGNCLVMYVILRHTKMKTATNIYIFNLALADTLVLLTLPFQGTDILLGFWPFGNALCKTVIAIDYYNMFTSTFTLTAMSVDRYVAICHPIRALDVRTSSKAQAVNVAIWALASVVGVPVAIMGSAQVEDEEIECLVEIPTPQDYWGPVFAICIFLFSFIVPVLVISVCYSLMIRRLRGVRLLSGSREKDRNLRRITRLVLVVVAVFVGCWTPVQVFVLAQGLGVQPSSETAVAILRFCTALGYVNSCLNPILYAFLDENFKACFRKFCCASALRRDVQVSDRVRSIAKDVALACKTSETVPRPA

Compound | IC50 (Nociceptin receptor [1]) | EC50 (Nociceptin receptor [2]) | Emax (Nociceptin receptor [3]) | IC50 (Nociceptin receptor [1]; hek293) | EC50 (Nociceptin receptor [2]; hek293)
C[C@H](NC(=O)CNC(=O)[C@@H](NC(=O)[C@H](Cc1ccccc1)NC(=O)CNC(=O)CNC(=O)[C@@H](N)Cc1ccccc1)[C@@H](C)O)C(=O)N[C@@H](CCCNC(=N)N)C(=O)N[C@@H](CCCCN)C(=O)N[C@@H](CS)C(=O)N[C@@H](C)C(=O)N[C@@H](CCCNC(=N)N)C(=O)N[C@@H](CCCCN)C(=O)N[C@@H](CS)C(N)=O (H-FGGFTGARKCARKC-NH2) | 0.471 nM | 3.9 nM | – | – | –
C[C@H](NC(=O)[C@@H]1CSSC[C@H](NC(=O)[C@@H](NC(=O)[C@H](Cc2ccccc2)NC(=O)CNC(=O)CNC(=O)[C@@H](N)Cc2ccccc2)[C@@H](C)O)C(=O)N[C@@H](C)C(=O)N[C@@H](CCCNC(=N)N)C(=O)N[C@@H](CCCCN)C(=O)N1)C(=O)N[C@@H](CCCNC(=N)N)C(=O)N[C@@H](CCCCN)C(N)=O (HELM PEPTIDE1{F.G.G.F.T.C.A.R.K.C.A.R.K.[am]}$PEPTIDE1,PEPTIDE1,6:R3-10:R3$$$V2.0) | 0.833 nM | 31.3 nM | 99% | – | –
C[C@H](NC(=O)[C@H](CO)NC(=O)[C@H](CCCCN)NC(=O)[C@H](CCCN=C(N)N)NC(=O)[C@H](C)NC(=O)[C@H](CS)NC(=O)[C@@H](NC(=O)[C@H](Cc1ccccc1)NC(=O)CNC(=O)CNC(=O)[C@H](Cc1ccccc1)NC(=O)[C@@H](N)CS)[C@@H](C)O)C(=O)N[C@@H](CCCN=C(N)N)C(=O)N[C@@H](CCCCN)C(N)=O (H-CFGGFTCARKSARK-NH2) | – | – | 12% | – | –
C[C@H](NC(=O)[C@H](CO)NC(=O)[C@H](CCCCN)NC(=O)[C@H](CCCN=C(N)N)NC(=O)[C@H](CS)NC(=O)CNC(=O)[C@@H](NC(=O)[C@H](Cc1ccccc1)NC(=O)CNC(=O)CNC(=O)[C@@H](N)Cc1ccccc1)[C@@H](C)O)C(=O)N[C@@H](CCCN=C(N)N)C(=O)N[C@@H](CCCCN)C(=O)N[C@@H](CS)C(N)=O (H-FGGFTGCRKSARKC-NH2) | – | – | 101% | – | –
C[C@@H]1NC(=O)[C@H](CO)NC(=O)[C@H](CCCCN)NC(=O)[C@H](CCCN=C(N)N)NC(=O)[C@@H](NC(=O)CNC(=O)[C@@H](NC(=O)[C@H](Cc2ccccc2)NC(=O)CNC(=O)CNC(=O)[C@@H](N)Cc2ccccc2)[C@@H](C)O)CSSC[C@@H](C(N)=O)NC(=O)[C@H](CCCCN)NC(=O)[C@H](CCCN=C(N)N)NC1=O (HELM PEPTIDE1{F.G.G.F.T.G.C.R.K.S.A.R.K.C.[am]}$PEPTIDE1,PEPTIDE1,7:R3-14:R3$$$V2.0) | – | – | 95% | – | –
C[C@@H]1NC(=O)CNC(=O)[C@H]([C@@H](C)O)NC(=O)[C@H](Cc2ccccc2)NC(=O)CNC(=O)CNC(=O)[C@H](Cc2ccccc2)NC(=O)[C@@H](N)CSSC[C@@H](C(=O)N[C@@H](C)C(=O)N[C@@H](CCCN=C(N)N)C(=O)N[C@@H](CCCCN)C(N)=O)NC(=O)[C@H](CCCCN)NC(=O)[C@H](CCCN=C(N)N)NC1=O (HELM PEPTIDE1{C.F.G.G.F.T.G.A.R.K.C.A.R.K.[am]}$PEPTIDE1,PEPTIDE1,1:R3-11:R3$$$V2.0) | – | – | 81% | – | –
C[C@H](NC(=O)[C@H](CO)NC(=O)[C@H](CCCCN)NC(=O)[C@H](CCCNC(=N)N)NC(=O)[C@H](CS)NC(=O)CNC(=O)[C@@H](NC(=O)[C@H](Cc1ccccc1)NC(=O)CNC(=O)CNC(=O)[C@@H](N)Cc1ccccc1)[C@@H](C)O)C(=O)N[C@@H](CCCNC(=N)N)C(=O)N[C@@H](CCCCN)C(=O)N[C@@H](CS)C(N)=O (H-FGGFTGCRKSARKC-NH2) | 37.2 nM | 22.3 nM | – | – | –
C[C@@H](O)[C@H](NC(=O)[C@H](Cc1ccccc1)NC(=O)CNC(=O)CNC(=O)[C@@H](N)Cc1ccccc1)C(=O)NCC(=O)N[C@H]1CSSC[C@@H](C(=O)N[C@@H](CCCN=C(N)N)C(=O)N[C@@H](CCCCN)C(N)=O)NC(=O)[C@H](CO)NC(=O)[C@H](CCCCN)NC(=O)[C@H](CCCN=C(N)N)NC1=O (HELM PEPTIDE1{F.G.G.F.T.G.C.R.K.S.C.R.K.[am]}$PEPTIDE1,PEPTIDE1,7:R3-11:R3$$$V2.0) | 3.04 nM | 156 nM | 120% | – | –
C[C@H](NC(=O)CNC(=O)[C@@H](NC(=O)[C@H](Cc1ccccc1)NC(=O)CNC(=O)CNC(=O)[C@@H](N)Cc1ccccc1)[C@@H](C)O)C(=O)N[C@@H](CCCN=C(N)N)C(=O)N[C@@H](CCCCN)C(=O)N[C@@H](CS)C(=O)N[C@@H](C)C(=O)N[C@@H](CCCN=C(N)N)C(=O)N[C@@H](CCCCN)C(=O)N[C@@H](CS)C(N)=O (H-FGGFTGARKCARKC-NH2) | – | – | 105% | – | –
C[C@H](NC(=O)[C@H](CO)NC(=O)[C@H](CCCCN)NC(=O)[C@H](CCCNC(=N)N)NC(=O)[C@H](CS)NC(=O)CNC(=O)[C@@H](NC(=O)[C@H](Cc1ccccc1)NC(=O)CNC(=O)CNC(=O)[C@H](Cc1ccccc1)NC(=O)[C@@H](N)CS)[C@@H](C)O)C(=O)N[C@@H](CCCNC(=N)N)C(=O)N[C@@H](CCCCN)C(N)=O (H-CFGGFTGCRKSARK-NH2) | – | – | – | 2710 nM | > 10000 nM
CC(C)C[C@H](NC(=O)[C@H](CCCCN)NC(=O)[C@H](CCCN=C(N)N)NC(=O)[C@H](C)NC(=O)[C@H](CO)NC(=O)[C@H](CCCCN)NC(=O)[C@H](CCCN=C(N)N)NC(=O)[C@H](C)NC(=O)CNC(=O)[C@@H](NC(=O)[C@H](Cc1ccccc1)NC(=O)CNC(=O)CNC(=O)[C@@H](N)Cc1ccccc1)[C@@H](C)O)C(N)=O (H-FGGFTGARKSARKL-NH2) | 0.52 nM | 1.97 nM | 105% | – | –
C[C@H](NC(=O)CNC(=O)[C@@H](NC(=O)[C@H](Cc1ccccc1)NC(=O)CNC(=O)CNC(=O)[C@@H](N)Cc1ccccc1)[C@@H](C)O)C(=O)N[C@@H](CCCN=C(N)N)C(=O)N[C@@H](CCCCN)C(=O)N[C@H]1CSSC[C@@H](C(N)=O)NC(=O)[C@H](CCCCN)NC(=O)[C@H](CCCN=C(N)N)NC(=O)[C@H](C)NC1=O (HELM PEPTIDE1{F.G.G.F.T.G.A.R.K.C.A.R.K.C.[am]}$PEPTIDE1,PEPTIDE1,10:R3-14:R3$$$V2.0) | – | – | 99% | – | –
C[C@@H](O)[C@H](NC(=O)[C@H](Cc1ccccc1)NC(=O)CNC(=O)CNC(=O)[C@@H](N)Cc1ccccc1)C(=O)NCC(=O)N[C@@H](CS)C(=O)N[C@@H](CCCN=C(N)N)C(=O)N[C@@H](CCCCN)C(=O)N[C@@H](CO)C(=O)N[C@@H](CS)C(=O)N[C@@H](CCCN=C(N)N)C(=O)N[C@@H](CCCCN)C(N)=O (H-FGGFTGCRKSCRK-NH2) | 8.7 nM | 26.3 nM | 99% | – | –
C[C@H](NC(=O)CNC(=O)[C@@H](NC(=O)[C@H](Cc1ccccc1)NC(=O)CNC(=O)CNC(=O)[C@H](Cc1ccccc1)NC(=O)[C@@H](N)CS)[C@@H](C)O)C(=O)N[C@@H](CCCN=C(N)N)C(=O)N[C@@H](CCCCN)C(=O)N[C@@H](CS)C(=O)N[C@@H](C)C(=O)N[C@@H](CCCN=C(N)N)C(=O)N[C@@H](CCCCN)C(N)=O (H-CFGGFTGARKCARK-NH2) | – | – | 59% | – | –
C[C@@H]1NC(=O)CNC(=O)[C@H]([C@@H](C)O)NC(=O)[C@H](Cc2ccccc2)NC(=O)CNC(=O)CNC(=O)[C@H](Cc2ccccc2)NC(=O)[C@@H](N)CSSC[C@@H](C(=O)N[C@@H](CCCNC(=N)N)C(=O)N[C@@H](CCCCN)C(N)=O)NC(=O)[C@H](CO)NC(=O)[C@H](CCCCN)NC(=O)[C@H](CCCNC(=N)N)NC1=O (HELM PEPTIDE1{C.F.G.G.F.T.G.A.R.K.S.C.R.K.[am]}$PEPTIDE1,PEPTIDE1,1:R3-12:R3$$$V2.0) | 387 nM | 439 nM | – | – | –
C[C@@H]1NC(=O)[C@H](CO)NC(=O)[C@H](CCCCN)NC(=O)[C@H](CCCNC(=N)N)NC(=O)[C@@H](NC(=O)CNC(=O)[C@@H](NC(=O)[C@H](Cc2ccccc2)NC(=O)CNC(=O)CNC(=O)[C@@H](N)Cc2ccccc2)[C@@H](C)O)CSSC[C@@H](C(N)=O)NC(=O)[C@H](CCCCN)NC(=O)[C@H](CCCNC(=N)N)NC1=O (HELM PEPTIDE1{F.G.G.F.T.G.C.R.K.S.A.R.K.C.[am]}$PEPTIDE1,PEPTIDE1,7:R3-14:R3$$$V2.0) | 4.97 nM | 25 nM | – | – | –
C[C@H](NC(=O)[C@H](CO)NC(=O)[C@H](CCCCN)NC(=O)[C@H](CCCN=C(N)N)NC(=O)[C@H](C)NC(=O)[C@@H]1CSSC[C@H](N)C(=O)N[C@@H](Cc2ccccc2)C(=O)NCC(=O)NCC(=O)N[C@@H](Cc2ccccc2)C(=O)N[C@@H]([C@@H](C)O)C(=O)N1)C(=O)N[C@@H](CCCN=C(N)N)C(=O)N[C@@H](CCCCN)C(N)=O (HELM PEPTIDE1{C.F.G.G.F.T.C.A.R.K.S.A.R.K.[am]}$PEPTIDE1,PEPTIDE1,1:R3-7:R3$$$V2.0) | – | – | 18% | – | –
C[C@H](NC(=O)CNC(=O)[C@@H](NC(=O)[C@H](Cc1ccccc1)NC(=O)CNC(=O)CNC(=O)[C@@H](N)Cc1ccccc1)[C@@H](C)O)C(=O)N[C@@H](CCCNC(=N)N)C(=O)N[C@@H](CCCCN)C(=O)N[C@H]1CSSC[C@@H](C(N)=O)NC(=O)[C@H](CCCCN)NC(=O)[C@H](CCCNC(=N)N)NC(=O)[C@H](C)NC1=O (HELM PEPTIDE1{F.G.G.F.T.G.A.R.K.C.A.R.K.C.[am]}$PEPTIDE1,PEPTIDE1,10:R3-14:R3$$$V2.0) | 0.122 nM | 4.37 nM | – | – | –
C[C@H](NC(=O)[C@H](CO)NC(=O)[C@H](CCCCN)NC(=O)[C@H](CCCNC(=N)N)NC(=O)[C@@H]1CSSC[C@H](N)C(=O)N[C@@H](Cc2ccccc2)C(=O)NCC(=O)NCC(=O)N[C@@H](Cc2ccccc2)C(=O)N[C@@H]([C@@H](C)O)C(=O)NCC(=O)N1)C(=O)N[C@@H](CCCNC(=N)N)C(=O)N[C@@H](CCCCN)C(N)=O (HELM PEPTIDE1{C.F.G.G.F.T.G.C.R.K.S.A.R.K.[am]}$PEPTIDE1,PEPTIDE1,1:R3-8:R3$$$V2.0) | 874 nM | > 10000 nM | – | – | –
C[C@H](NC(=O)CNC(=O)[C@@H](NC(=O)[C@H](Cc1ccccc1)NC(=O)CNC(=O)CNC(=O)[C@H](Cc1ccccc1)NC(=O)[C@@H](N)CS)[C@@H](C)O)C(=O)N[C@@H](CCCNC(=N)N)C(=O)N[C@@H](CCCCN)C(=O)N[C@@H](CO)C(=O)N[C@@H](CS)C(=O)N[C@@H](CCCNC(=N)N)C(=O)N[C@@H](CCCCN)C(N)=O (H-CFGGFTGARKSCRK-NH2) | – | – | – | 1290 nM | 286 nM
